# From PMC8451793 (Journal of Orthopaedic Research, 2020)
# Tests used:
# [1] = system: CLK-mediated phosphorylation of SRSF1, SRSF4, SRSF5, SRSF6 in rTDSCs and hMSCs; assay: Western blot of phospho-SRSFs; assay type: cell-based, human, rat
# Procedure, shortened: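 rTDSCs treated with test compound or DMSO for 24 h at 37°C, 5% CO2. Total protein extracted in RIPA buffer. Phospho-SRSF levels detected by Western blot with specific primary and secondary antibodies.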
# [2] = system: hMSCs and rTDSCs; assay: Tenocyte differentiation, immunostaining for tenocyte markers; assay type: cell-based, human, rat
# Procedure, shortened: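 Cells incubated at 37°C, 5% CO2 with test compound across a dose range or DMSO; rTDSCs treated 4 days (representative images at 1.5 μM). Fixed and immunostained for SCXA, TNMD, TNC, MKX, THBS4 and type I/III collagens; secondary antibody alone as negative control; BMP + FGF as positive control. High-content imaging; percent of total cells marker-positive; n = 4, mean ± SD.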
structure (smiles),measurement,setting,value
COc1ccc2c(c1)[nH]c1c(C)nccc12 [harmine],"CLK-mediated phosphorylation of SRSF1, SRSF4, SRSF5 and SRSF6",[1],no effects
same,Potency in promoting tenocyte differentiation relative to SM04755,[2],less potent than SM04755
